In ChEMBL document CHEMBL3785072, “2,6-Di(arylamino)-3-fluoropyridine Derivatives as HIV Non-Nucleoside Reverse Transcriptase Inhibitors” (J Med Chem, 2016):

Legend:
[1] = tested on: Human immunodeficiency virus 1; test: Antiviral activity against R5-tropic HIV1 subtype B BaL infected in human TZM-bl cells assessed as viral inhibition pre-incubated for 30 mins prior to infection measured after 48 hrs by luciferase assay; format: functional, organism-based
How it was run: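 TZM-bl cells (10^4/well at 10^5 cells/mL, medium with 30 µg/mL DEAE dextran) pre-incubated with serial compound dilutions 30 min at 37 °C, 5% CO2. Then infected with 200 TCID50 HIV-1 BaL and incubated 48 h. Luciferase read-out expressed as % inhibition vs untreated controls. EC50 from non-linear regression. Triplicate wells, ≥3 independent experiments.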

[2] = Selectivity index, ratio of CC50 for human TZM-bl cells to EC50 for R5-tropic HIV1 subtype B BaL infected in human TZM-bl cells; format: toxicity, cell-based; conditions: for selectivity ratio: TZM-bl cells, read-out: Selectivity Index
[3] = tested on: Human immunodeficiency virus 1; test: Antiviral activity against HIV1 NL4.3 expressing reverse transcriptase K103N-Y181C mutant infected in human TZM-bl cells assessed as viral inhibition pre-incubated for 30 mins prior to infection measured after 48 hrs by luciferase assay; format: functional, organism-based; conditions: Human immunodeficiency virus 1, NL4.3, TZM-bl
How it was run: (§1)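 TZM-bl cells (10^4 per well, at 10^5 cells/mL in medium with 30μg/mL DEAE dextran) pre-incubated with serial compound dilutions, then infected with 200 TCID50 of resistant HIV-1; luciferase read after 48 h. Inhibition expressed as % of untreated controls; EC50 by non-linear regression. Triplicate wells, at least three independent experiments.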

[4] = tested on: Human immunodeficiency virus 1; test: Antiviral activity against efavirenz resistant R5-tropic HIV1 subtype C VI829 expressing reverse transcriptase L100I-K103N mutant infected in human TZM-bl cells assessed as viral inhibition pre-incubated for 30 mins prior to infection measured after 48 hrs by luciferase assay; format: functional, organism-based; conditions: Human immunodeficiency virus 1, VI829, TZM-bl; how it was run: as §1
[5] = tested on: Human immunodeficiency virus 1; test: Antiviral activity against nevirapine resistant R5-tropic HIV1 subtype C VI829 expressing reverse transcriptase Y181C mutant infected in human TZM-bl cells assessed as viral inhibition pre-incubated for 30 mins prior to infection measured after 48 hrs by luciferase assay; format: functional, organism-based; conditions: Human immunodeficiency virus 1, VI829, TZM-bl; how it was run: as §1
[6] = tested on: Human immunodeficiency virus 1; test: Antiviral activity against HIV1 NL4.3 expressing reverse transcriptase K103N mutant infected in human TZM-bl cells assessed as viral inhibition pre-incubated for 30 mins prior to infection measured after 48 hrs by luciferase assay; format: functional, organism-based; conditions: Human immunodeficiency virus 1, NL4.3, TZM-bl; how it was run: as §1
[7] = Human immunodeficiency virus 1, BaL, TZM-bl

| SMILES | EC50 [1, 7] | selectivity ratio [2] | EC50 [3] | EC50 [4] | EC50 [5] | EC50 ([1]; tzm-bl) | EC50 [6] | Selectivity Index ([2]; tzm-bl) |
| --- | --- | --- | --- | --- | --- | --- | --- | --- |
| Cc1ccc(Oc2ccc(F)c(Nc3ccc(C#N)cc3)n2)cc1 | 260 nM | 390 | – | – | – | – | – | – |
| Cc1cc(/C=C/C#N)cc(C)c1Nc1ccc(F)c(Nc2ccc(C#N)cc2)n1 | 1.5 nM | 62500 | 554 nM | 540 nM | 8.1 nM | 1.6 nM | 7.8 nM | 37500 |
| Cc1cc(C#N)cc(C)c1Nc1ccc(F)c(Nc2ccc(C#N)cc2)n1 | 4.7 nM | 7100 | – | > 10000 nM | 91 nM | – | – | – |
| Cc1cc(C#N)cc(C)c1Nc1cccc(Nc2ccc(C#N)cc2)n1 | 25 nM | 930 | – | 6600 nM | 1500 nM | – | – | – |
| Cc1cc(/C=C/C#N)cc(F)c1Nc1ccc(F)c(Nc2ccc(C#N)cc2)n1 | 1 nM | > 100000 | > 1000 nM | 272 nM | 25 nM | – | 36 nM | – |
| Cc1cc(C)c(Nc2ccc(F)c(Nc3ccc(C#N)cc3)n2)c(C)c1 | 8.3 nM | 2000 | – | > 10000 nM | 130 nM | – | – | – |
| Cc1cc(/C=C/C#N)ccc1Nc1ccc(F)c(Nc2ccc(F)cc2)n1 | 400 nM | 210 | – | – | – | – | – | – |
| Cc1cc(/C=C/C#N)ccc1Nc1ccc(F)c(Nc2ccc(Cl)cc2)n1 | 63 nM | 380 | – | – | – | – | – | – |
| N#C/C=C/c1cc(F)c(Nc2ccc(F)c(Nc3ccc(C#N)cc3)n2)c(F)c1 (mixture of isomers) | 3.3 nM | 4600 | – | – | – | – | – | – |
| Cc1cc(/C=C/C#N)cc(F)c1Nc1ccc(F)c(Nc2ccc(C#N)cc2)c1 (mixture of isomers) | 11 nM | 6100 | – | – | – | – | – | – |
| Cc1cc(/C=C/C#N)cc(C)c1Nc1cccc(Nc2ccc(C#N)cc2)n1 (mixture of isomers) | 3.5 nM | 11000 | – | > 1000 nM | 91 nM | – | – | – |
| Cc1cc(/C=C/C#N)ccc1Nc1ccc(F)c(Nc2ccc(C#N)cc2)c1 (mixture of isomers) | 58 nM | 89 | – | – | – | – | – | – |
| Cc1cc(/C=C/C#N)cc(F)c1Nc1cccc(Nc2ccc(C#N)cc2)n1 (mixture of isomers) | 5.5 nM | 5500 | – | 1100 nM | 255 nM | – | – | – |
| N#C/C=C/c1ccc(Nc2ccc(F)c(Nc3ccc(C#N)cc3)n2)cc1 (mixture of isomers) | 480 nM | 14 | – | – | – | – | – | – |
| Cc1cc(C)c(Nc2ccnc(Nc3ccc(C#N)cc3)n2)c(C)c1 [DAPIVIRINE] | 1.4 nM | 2000 | 92 nM | > 1000 nM | 11 nM | – | 2.8 nM | – |
| Cc1cc(/C=C/C#N)cc(C)c1Nc1ccnc(Nc2ccc(C#N)cc2)n1 [RILPIVIRINE] | 0.72 nM | 10700 | 3.1 nM | 3.6 nM | 2.5 nM | – | 0.7 nM | – |

Second part, led by results:

| EC50 [1, 7] | SMILES | selectivity ratio [2] | EC50 [3] | EC50 [4] | EC50 [5] | EC50 ([1]; tzm-bl) | EC50 [6] | Selectivity Index ([2]; tzm-bl) |
| --- | --- | --- | --- | --- | --- | --- | --- | --- |
| 2.8 nM | Cc1cc(C#N)cc(C)c1Nc1ncc(F)c(Nc2ccc(C#N)cc2)n1 | > 36000 | – | – | – | – | – | – |
| 51 nM | Cc1cc(C#N)cc(C)c1Nc1ccc(F)c(Nc2ccc(F)cc2)n1 | 830 | – | – | – | – | – | – |
| 8.6 nM | Cc1cc(C)c(Oc2ccc(F)c(Nc3ccc(C#N)cc3)n2)c(C)c1 | 6400 | – | – | – | – | – | – |
| 4.4 nM | COC(=O)/C=C/c1cc(C)c(Nc2ccc(F)c(Nc3ccc(C#N)cc3)n2)c(C)c1 | 13000 | – | – | – | – | – | – |
| 53 nM | COC(=O)/C=C/c1cc(C)c(Nc2ccc(F)c(Nc3ccc(Cl)cc3)n2)c(C)c1 | 950 | – | – | – | – | – | – |
| 84 nM | COC(=O)/C=C/c1cc(C)c(Nc2ccc(F)c(Nc3ccc(F)cc3)n2)c(C)c1 | 610 | – | – | – | – | – | – |
| 4.6 nM | Cc1cc(/C=C/C#N)cc(C)c1Nc1ccc(F)c(Nc2ccc(/C=C/C#N)cc2)n1 | 19000 | – | – | – | – | – | – |
| 15 nM | Cc1cc(C#N)cc(C)c1Nc1ccc(F)c(Nc2ccc(Cl)cc2)n1 | 2000 | – | – | – | – | – | – |
| 23 nM | COC(=O)c1ccc(Nc2nc(Nc3c(C)cc(/C=C/C#N)cc3C)ccc2F)cc1 | 2100 | – | – | – | – | – | – |
| 8.8 nM | Cc1cc(C#N)cc(F)c1Nc1ccc(F)c(Nc2ccc(C#N)cc2)n1 | 4600 | – | – | – | – | – | – |
| 30 nM | Cc1cc(C)c(Nc2cccc(Nc3ccc(C#N)cc3)n2)c(C)c1 | 1400 | – | – | – | – | – | – |
| 6.2 nM | Cc1cc(/C=C/C#N)cc(C)c1Nc1ccc(F)c(Nc2ccc(F)cc2)n1 (mixture of isomers) | 8100 | – | – | – | – | – | – |
| 6.3 nM | Cc1cc(/C=C/C#N)cc(C)c1Nc1ccc(F)c(Nc2ccc(Cl)cc2)n1 (mixture of isomers) | 6600 | – | – | – | – | – | – |
| 11 nM | Cc1cc(/C=C/C#N)ccc1Nc1ccc(F)c(Nc2ccc(C#N)cc2)n1 (mixture of isomers) | 24000 | – | – | – | – | – | – |
| 4.5 nM | Cc1cc(/C=C/C#N)cc(C)c1Nc1ccc(F)c(Nc2ccc(C#N)cc2)c1 (mixture of isomers) | 7400 | – | – | – | – | – | – |
| 0.9 nM | Cc1cc(/C=C/C#N)cc(C)c1Nc1ncc(F)c(Nc2ccc(C#N)cc2)n1 (mixture of isomers) | > 42000 | – | – | – | – | – | – |
